Data as given in ChEMBL document CHEMBL1121677, “8-Hydroxy-2-(di-n-propylamino)tetralin, a new centrally acting 5-hydroxytryptamine receptor agonist” (1981).
Calls of active or inactive are those of the source. The rule behind the calls is not given here.

How the values were obtained:
Rattus norvegicus [1] = assay: Inhibition of dopamine accumulation in striatum part of rat brain after subcutaneous administration; I= Inactive; type: functional, organism-based
Rattus norvegicus [2] = assay: Inhibition of 5-HTP accumulation in hemisphere of rat brain after subcutaneous administration of compound before 60 min to death; type: functional, organism-based
Summary of the method: (§1)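 Nonpretreated rats were given each enantiomer sc 60 min before death. NSD 1015 (100 mg/kg ip) was given 30 min before death, and 5-HTP or Dopa accumulation was measured in brain regions. Values are means ± SEM, n = 4 (some groups n = 3). Statistics: ANOVA followed by Student's t test.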

Rattus norvegicus [3] = assay: Inhibition of 5-Hydroxy Tryptamine accumulation in hemispheres of rat brain after subcutaneous administration; type: functional; details: sc
Rattus norvegicus [4] = assay: Inhibition of 5-Hydroxy Tryptamine accumulation in limbic part of rat brain after subcutaneous administration; type: functional; details: sc
Rattus norvegicus [5] = assay: Inhibition of dopamine accumulation in limbic part of rat brain after subcutaneous administration; I= Inactive; type: functional, organism-based
Rattus norvegicus [6] = assay: Inhibition of 5-Hydroxy Tryptamine accumulation in striatum part of rat brain after subcutaneous administration; type: functional; details: sc
Rattus norvegicus [7] = assay: Inhibition of 5-HTP accumulation in limbic part of rat brain after subcutaneous administration of compound before 60 min to death; type: functional, organism-based; details: Limbic system; summary of the method: as §1
Rattus norvegicus [8] = assay: Inhibition of dopamine accumulation in limbic part of rat brain after subcutaneous administration; type: functional; details: sc
Rattus norvegicus [9] = assay: Inhibition of 5-Hydroxy tryptamine accumulation in limbic part of rat brain after subcutaneous administration; I= Inactive; type: functional, organism-based
Rattus norvegicus [10] = assay: Inhibition of 5-Hydroxy tryptamine accumulation in hemispheres of rat brain after subcutaneous administration; I= Inactive; type: functional, organism-based
Rattus norvegicus [11] = assay: Inhibition of dopamine accumulation in striatum part of rat brain after subcutaneous administration; type: functional; details: sc
Rattus norvegicus [12] = assay: Inhibition of 5-Hydroxy tryptamine accumulation in striatum part of rat brain after subcutaneous administration; I= Inactive; type: functional, organism-based
Rattus norvegicus [13] = assay: Inhibition of 5-Hydroxy tryptamine accumulation in hemispheres of rat brain after subcutaneous administration; type: functional; details: sc
Rattus norvegicus [14] = assay: Inhibition of 5-Hydroxy tryptamine accumulation in striatum part of rat brain after subcutaneous administration; type: functional; details: sc
Rattus norvegicus [15] = assay: Inhibition of 5-Hydroxy tryptamine accumulation in limbic part of rat brain after subcutaneous administration; type: functional; details: sc

Structure (SMILES)	ED50 (Rattus norvegicus [1])	Concentration (Rattus norvegicus [2])	ED50 (Rattus norvegicus [3])	ED50 (Rattus norvegicus [4])	ED50 (Rattus norvegicus [5])	ED50 (Rattus norvegicus [6])	Concentration (Rattus norvegicus [7])	ED50 (Rattus norvegicus [8])	ED50 (Rattus norvegicus [9])	ED50 (Rattus norvegicus [10])	ED50 (Rattus norvegicus [11])	ED50 (Rattus norvegicus [12])	ED50 (Rattus norvegicus [13])	ED50 (Rattus norvegicus [14])	ED50 (Rattus norvegicus [15])
CCCN(CCC)[C@H]1CCc2cccc(O)c2C1	inactive	57 ng/g	0.09 µmol/kg	0.061 µmol/kg	inactive	0.075 µmol/kg	84 ng/g	–	–	–	–	–	–	–	–
CCCN(CCC)C1CCc2c(O)cccc2C1 (centres undefined) [5-OH-DPAT]	–	–	–	–	–	–	–	0.011 µmol/kg	inactive	inactive	0.009 µmol/kg	inactive	–	–	–
CCCN(CCC)[C@@H]1CCc2ccc(O)cc2C1	–	–	–	–	–	–	–	0.18 µmol/kg	inactive	inactive	0.17 µmol/kg	inactive	–	–	–
CCCN(CCC)C1CCc2cccc(O)c2C1 (racemic) [8-OH-DPAT]	inactive	–	–	–	inactive	–	–	–	–	–	–	–	0.068 µmol/kg	0.045 µmol/kg	0.048 µmol/kg
CCCN(CCC)C1CCc2ccc(O)cc2C1 (centres undefined)	–	–	–	–	–	–	–	0.027 µmol/kg	inactive	inactive	0.03 µmol/kg	inactive	–	–	–
CCCN(CCC)[C@@H]1CCc2cccc(O)c2C1	inactive	44 ng/g	–	–	inactive	–	63 ng/g	–	–	–	–	–	0.052 µmol/kg	0.048 µmol/kg	0.036 µmol/kg
